Assay results: PubChem BioAssay AID602414 (Southern Research Specialized Biocontainment Screening …, 2012)
Values joined by “and” are separate entries in the source; they are usually repeats but may differ in a detail not shown here. Identical values can stand only once. Active and inactive are the calls of the source.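 The calls were made as follows: active = viability under 80% at some tested dose in each replicate, a sign of cell toxicity; inconclusive = meets the active limit in only one replicate; inactive = the rest.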

Experiments:
[1] = tested on: Bladder 5637 cells viability, CellTiter-Glo, 72 h; experiment: cytotoxicity in bladder 5637 cells, dose response, cytotoxicity control for bacterial capsule biogenesis inhibitor project, cell-based, set 5 (AID 602414)
Outline: (§1)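 system = bladder carcinoma 5637 cells | timing = 72 h exposure | technique = CellTiter-Glo luminescence for cell viability | evaluation = percent viability versus mean cell-only control, CC50 from curve fit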

[2] = as above; conditions: Bladder 5637 cells viability, CellTiter-Glo, 72 h
Outline: as §1

| SMILES | CC50 [1] | other results |
| --- | --- | --- |
| O=C(Nc1cc(-c2ccc(C(F)(F)F)cc2)sc1C(=O)O)c1ccc(Br)o1 | 47.5 µM |  |
| CCOc1ccc(-c2cc(NC(=O)c3ccc(Br)o3)c(C(=O)O)s2)cc1 | 58.4 µM |  |
| O=C(Nc1nc2ccc(Br)cc2s1)c1cc(Br)c(Br)s1 |  | viability ([2]; at 150 µM (top of the series)): 110% (inactive) |
| CC(C)(C)c1ccc(-c2cc(NC(=O)c3c(F)cccc3F)c(C(=O)O)s2)cc1 | 35.1 µM |  |
| O=C(Nc1cc(-c2ccccc2)sc1C(=O)O)c1ccc2c(c1)OCCO2 | 121 µM |  |
| O=C(Nc1cc(-c2ccc(OC(F)(F)F)cc2)sc1C(=O)O)c1cc2ccccc2o1 | 40.6 µM |  |
| O=C(Nc1ccnc(Br)c1)c1ccc2ncsc2c1 | 136 µM |  |
| COc1ccc2nc(NC(=O)c3ccco3)sc2c1 | 66.7 µM |  |
| O=C(Nc1cc(-c2ccc(OC(F)(F)F)cc2)sc1C(=O)O)c1cccc(F)c1 | 52.1 µM |  |
| O=C(Nc1ccnc(Cl)c1)c1ccc2ncsc2c1 | 38.8 µM |  |
| O=C(ONc1ccc(N=NC(=O)c2ccccc2O)cc1)c1ccccc1 | 12.8 µM |  |
| COc1ccc(-c2cc(NC(=O)c3ccc(Br)o3)c(C(=O)O)s2)cc1 | 50.5 µM |  |
| O=C(O)c1sc(-c2ccc(C(F)(F)F)cc2)cc1NS(=O)(=O)c1ccc(Br)s1 | 45.2 µM |  |
| O=C(Nc1cc(-c2ccccc2)sc1C(=O)O)c1ccc(Br)o1 | 53.3 µM |  |
| CCCCOc1ccc(-c2cc(NC(=O)c3c(F)cc(F)cc3F)c(C(=O)O)s2)cc1 | 56.2 µM |  |
| COc1ccc(-c2cc(NC(=O)c3cccc(F)c3)c(C(=O)O)s2)cc1 | 44.8 µM |  |
| CCOc1ccc(-c2cc(NC(=O)c3cc4ccccc4o3)c(C(=O)O)s2)cc1 | 193 µM |  |
| CC(C)c1ccc(-c2cc(NC(=O)c3ccc(Br)s3)c(C(=O)O)s2)cc1 | 33.1 µM |  |
| O=C(NCc1cc([N+](=O)[O-])ccc1O)c1cccnc1Sc1ccccc1Cl | 51.9 µM |  |
| Cc1ccc(-c2cc(NC(=O)c3cccc(F)c3)c(C(=O)O)s2)cc1 | 43.9 µM |  |
| O=C(Nc1ccncc1F)c1ccc2ncsc2c1 | 229 µM |  |
| CCOc1ccc(-c2cc(NC(=O)c3ccc(Br)s3)c(C(=O)O)s2)cc1 | 49.7 µM |  |
| CC(C)(C)c1ccc(-c2cc(NC(=O)c3cccc(F)c3)c(C(=O)O)s2)cc1 | 21.1 µM |  |
| CCCCOc1ccc(-c2cc(NC(=O)c3c(F)cccc3F)c(C(=O)O)s2)cc1 | 42.6 µM |  |
| O=C(Nc1cc(-c2ccc(OC(F)(F)F)cc2)sc1C(=O)O)c1ccc(Br)o1 | 33.6 µM |  |
| Cc1ccc(-c2cc(NC(=O)c3cc4ccccc4o3)c(C(=O)O)s2)cc1 | 94.6 µM |  |
| CCCc1ccc(-c2cc(NC(=O)c3c(F)cccc3F)c(C(=O)O)s2)cc1 | 54.9 µM |  |

| SMILES | CC50 [1] | other results |
| --- | --- | --- |
| CCOc1ccc(-c2cc(NC(=O)c3c(F)cc(F)cc3F)c(C(=O)O)s2)cc1 | 76.6 µM |  |
| CN(C(=O)c1ccc2ncsc2c1)c1ccccc1 | 267 µM |  |
| CCOc1ccc(-c2cc(NC(=O)c3cccc(F)c3)c(C(=O)O)s2)cc1 | 55.6 µM |  |
| CCCCOc1ccc(-c2cc(NC(=O)c3cc(Br)c(Br)o3)c(C(=O)O)s2)cc1 | 31.7 µM |  |
| O=C(Nc1cc(-c2ccccc2)sc1C(=O)O)c1cccc(Cl)c1 | 35 µM |  |
| O=C(Nc1cc(-c2ccccc2)sc1C(=O)O)c1cccs1 | 34.7 µM |  |
| CC(C)c1ccc(-c2cc(NC(=O)c3cccc(F)c3)c(C(=O)O)s2)cc1 | 37.5 µM |  |
| O=C(Nc1cc(-c2ccc(C(F)(F)F)cc2)sc1C(=O)O)c1cc2ccccc2o1 | 72.1 µM |  |
| Cc1ccc(-c2cc(NS(=O)(=O)c3ccc(Br)s3)cs2)cc1 | 94 µM |  |
| O=C(Nc1ccncc1)c1ccc2ncsc2c1 | 178 µM and 244 µM |  |
| O=C(Nc1cc(-c2ccc(OCC(F)(F)F)cc2)sc1C(=O)O)c1ccc(Br)o1 | 50 µM |  |
| COc1ccc(-c2cc(NC(=O)c3cc4ccccc4o3)c(C(=O)O)s2)cc1 | 284 µM |  |
| CCOc1ccc(-c2cc(NC(=O)c3cccc(Cl)c3)c(C(=O)O)s2)cc1 | 43.6 µM |  |
| O=C(O)c1sc(-c2ccc(C(F)(F)F)cc2)cc1NC(=O)c1c(F)cccc1F | 44.8 µM |  |
| Cc1ccc(-c2cc(NC(=O)c3ccc(Br)s3)c(C(=O)O)s2)cc1 | 66 µM |  |
| CCCc1ccc(-c2cc(NC(=O)c3cc(Br)c(Br)o3)c(C(=O)O)s2)cc1 | 41 µM |  |
| COc1cccc2sc(NC(=O)c3ccc(Br)s3)nc12 | 24.4 µM |  |
| CCCc1ccc(-c2cc(NC(=O)c3ccc(Br)o3)c(C(=O)O)s2)cc1 | 46.4 µM |  |
| O=S(=O)(Nc1nc2ccc(OC(F)(F)F)cc2s1)c1ccc(Br)s1 | 65.9 µM |  |
| CCCOc1ccc(-c2cc(NC(=O)c3c(F)cc(F)cc3F)c(C(=O)O)s2)cc1 | 85.6 µM |  |
| CC(C)c1ccc(-c2cc(NC(=O)c3cc4ccccc4o3)c(C(=O)O)s2)cc1 | 47.2 µM |  |
| [N-]=[N+]=NCCOc1ccc(-c2cc(NC(=O)c3c(F)cccc3F)c(C(=O)O)s2)cc1 | 273 µM |  |
| Cc1ccc(-c2cc(NC(=O)c3c(F)cccc3F)c(C(=O)O)s2)cc1 | 57.3 µM |  |
| O=C(Nc1cc(-c2ccc(OCCCC(F)(F)F)cc2)sc1C(=O)O)c1ccc(Br)o1 | 38.7 µM |  |
| CC(C)c1ccc(-c2cc(NC(=O)c3ccc(Br)o3)c(C(=O)O)s2)cc1 | 50.4 µM |  |
| COc1ccc2nc(NC(=O)c3cccs3)sc2c1 | 29.3 µM |  |
| CC(C)(C)c1ccc(-c2cc(NC(=O)c3ccc(Br)s3)c(C(=O)O)s2)cc1 | 20.5 µM |  |

| SMILES | CC50 [1] | other results |
| --- | --- | --- |
| O=C(Nc1ncccc1O)c1ccc2ncsc2c1 | 159 µM |  |
| CCCc1ccc(-c2cc(NC(=O)c3c(F)cc(F)cc3F)c(C(=O)O)s2)cc1 | 69.9 µM |  |
| O=C(O)c1sc(-c2ccc(OC(F)(F)F)cc2)cc1NC(=O)c1c(F)cccc1F | 51 µM |  |
| CCOc1ccc(-c2cc(NC(=O)c3c(F)cccc3C(F)(F)F)c(C(=O)O)s2)cc1 | 62 µM |  |
| O=C(Nc1cc(-c2ccc(OCCCC(F)(F)F)cc2)sc1C(=O)O)c1cc(Br)c(Br)o1 | 26.6 µM and 251 µM |  |
| CCOc1ccc2nc(NC(=O)c3ccc(Br)s3)sc2c1 | 91.2 µM |  |
| CCOc1ccc(-c2cc(NC(=O)c3c(F)cccc3F)c(C(=O)O)s2)cc1 | 42.1 µM and 51.6 µM |  |
| O=C(O)c1sc(-c2ccc(OCCCC(F)(F)F)cc2)cc1NC(=O)c1c(F)cccc1F | 241 µM |  |
| O=C(O)c1sc(-c2ccc(OCCC(F)(F)F)cc2)cc1NC(=O)c1c(F)cccc1F | 68.4 µM |  |
| O=C(O)c1sc(-c2ccc(OCC(F)(F)F)cc2)cc1NC(=O)c1c(F)cc(F)cc1F | 161 µM |  |
| O=C(Nc1cc(-c2ccc(C(F)(F)F)cc2)sc1C(=O)O)c1cccc(F)c1 | 35.1 µM |  |
| O=C(O)c1sc(-c2ccc(OCC(F)(F)F)cc2)cc1NC(=O)c1c(F)cccc1F | 75.2 µM |  |
| CC(C)c1ccc(-c2cc(NC(=O)c3c(F)cccc3F)c(C(=O)O)s2)cc1 | 32.4 µM |  |
| CC(C)(C)c1ccc(-c2cc(NC(=O)c3cc4ccccc4o3)c(C(=O)O)s2)cc1 | 34.5 µM |  |
| O=S(=O)(Nc1nc2ccc(F)cc2s1)c1ccc(Br)s1 | 135 µM |  |
| O=C(Nc1cc(-c2ccc(C(F)(F)F)cc2)sc1C(=O)O)c1ccc(Br)s1 | 38.5 µM |  |
| O=C(O)c1sc(-c2ccc(OCCC(F)(F)F)cc2)cc1NC(=O)c1c(F)cc(F)cc1F | 63.6 µM |  |
| O=C(Nc1cc(-c2ccc(OCCC(F)(F)F)cc2)sc1C(=O)O)c1ccc(Br)o1 | 41.7 µM |  |
| COc1cccc2sc(NCc3ccc(Br)s3)nc12 | 165 µM |  |
| O=C(O)c1sc(-c2ccc(OCCCC(F)(F)F)cc2)cc1NC(=O)c1c(F)cc(F)cc1F | 54.7 µM |  |
| O=C(Nc1ccc2ncsc2c1)c1ccncc1 |  | viability ([2]; at 300 µM (top of the series)): 119% (inactive) |
| O=C(Nc1ccnc(F)c1)c1ccc2ncsc2c1 | 119 µM |  |
| COc1ccc(-c2cc(NC(=O)c3c(F)cccc3F)c(C(=O)O)s2)cc1 | 53.3 µM |  |
| CCOc1ccc(-c2cc(NC(=O)c3ccc(OC)c(OC)c3)c(C(=O)O)s2)cc1 | 61.8 µM |  |
| Cc1ccc(-c2cc(NC(=O)c3ccc(Br)o3)c(C(=O)O)s2)cc1 | 50.7 µM |  |
| CCCCOc1ccc(-c2cc(NC(=O)c3ccc(Br)o3)c(C(=O)O)s2)cc1 | 43.4 µM |  |
